Laboratory results reported in ChEMBL document CHEMBL4014334, “BET Bromodomain Inhibitors with One-Step Synthesis Discovered from Virtual Screen” (J Med Chem, 2017).

Assays:
[1] = biological target: Bromodomain-containing protein 4 (Homo sapiens, UniProt O60885); test: Binding affinity to 5FW-labeled BRD4 bromodomain 1 (unknown origin) expressed in Escherichia coli BL21(DE3) by PrOF NMR spectroscopic analysis
Outline: (§1)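 BrdT samples also contain 3 mM DTT. Spectra recorded with compound present and absent at 500 MHz, 90° flip angle, 0.7 s relaxation delay, 0.1 s acquisition, 500 transients. The read-out is broadening or shift of the binding-pocket Trp resonance.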

[2] = biological target: Nucleosome-remodeling factor subunit BPTF (Homo sapiens, UniProt Q12830); test: Binding affinity to 5FW-labeled BPTF (unknown origin) by PrOF NMR spectroscopic analysis; outline: as §1
[3] = biological target: T1, Bromodomain testis-specific protein (Homo sapiens, UniProt Q58F21); test: Binding affinity to 5FW-labeled BRDT bromodomain 1 residue (unknown origin) expressed in Escherichia coli BL21(DE3) by PrOF NMR spectroscopic analysis
[4] = biological target: T1, Bromodomain testis-specific protein; test: Binding affinity to 5FW-labeled BRDT bromodomain 1 W50 residue (unknown origin) expressed in Escherichia coli BL21(DE3) by PrOF NMR spectroscopic analysis
Outline: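 5FW-BrdT(1) at 40–50 μM in 50 mM Tris, 100 mM NaCl, 3 mM DTT, pH 7.4, 5% D2O. The pocket Trp resonance is followed for broadening and for a new upfield peak as ligand is titrated.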

Kd [1]: 660 µM | Kd [2]: 6800 µM | Kd [3]: 1500 µM | Kd [4]: 1500 µM
SMILES: CCn1c(N)cc(=O)[nH]c1=O
